{
  "source": "ChEMBL document CHEMBL1143542",
  "about": "“Structure-activity relationships of bivalent aminoglycosides and evaluation of their microbiological activities” (2005)",
  "assay_type_in_all_cases": "functional",
  "key": {"Staphylococcus aureus [1]": {"system": "Staphylococcus aureus", "experiment": "In vitro minimum inhibitory concentration against Staphylococcus aureus MRSA 3359", "method_in_brief": "(§1)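 Broth microdilution following CLSI M100-S12. Stocks were 10 mg/mL in water, diluted in Mueller–Hinton broth to a top level of 128, then serially 2-fold in plates. Bacteria in cation-adjusted Mueller–Hinton broth were mixed 1:1 with drug and incubated 16–20 h at 35 °C. MIC was the lowest concentration with no visible growth. Run in duplicate with no-antibiotic and no-inoculum (sterility) controls.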"}, "Pseudomonas aeruginosa [2]": {"system": "Pseudomonas aeruginosa", "experiment": "In vitro minimum inhibitory concentration against Pseudomonas aeruginosa ATCC 27853", "method_in_brief": "as §1"}, "Staphylococcus aureus [3]": {"system": "Staphylococcus aureus", "experiment": "In vitro minimum inhibitory concentration against Staphylococcus aureus ATCC 29213", "method_in_brief": "as §1"}, "Enterococcus faecalis": {"system": "Enterococcus faecalis", "experiment": "In vitro minimum inhibitory concentration against Enterococcus faecalis 29212", "method_in_brief": "as §1"}, "Escherichia coli": {"system": "Escherichia coli", "experiment": "In vitro minimum inhibitory concentration against Escherichia coli ATCC 25922", "method_in_brief": "as §1"}, "Pseudomonas aeruginosa [4]": {"system": "Pseudomonas aeruginosa", "experiment": "In vitro minimum inhibitory concentration against Pseudomonas aeruginosa PAO-1 Minimum inhibitory concentration against Pseudomonas aeruginosa PAO-1", "method_in_brief": "as §1"}},
  "data": [
    {"smiles": "NC[C@@H]1C[C@H](O)[C@@H](N)[C@H](O[C@H]2[C@H](O)[C@@H](OC[C@@H](O)CN[C@H]3CC[C@H](NC[C@@H](O)CO[C@@H]4[C@@H](O)[C@H](O[C@H]5O[C@H](CN)[C@@H](O)C[C@H]5N)[C@@H](N)C[C@H]4N)CC3)[C@H](N)C[C@@H]2N)O1", "values": [
      {"measurement": "MIC", "setting": "Staphylococcus aureus [1]", "result": 16, "unit": "µg/mL"},
      {"measurement": "MIC", "setting": "Pseudomonas aeruginosa [2]", "result": 2, "unit": "µg/mL"},
      {"measurement": "MIC", "setting": "Staphylococcus aureus [3]", "result": 0.5, "unit": "µg/mL"},
      {"measurement": "MIC", "setting": "Enterococcus faecalis", "result": 32, "unit": "µg/mL"},
      {"measurement": "MIC", "setting": "Escherichia coli", "result": 4, "unit": "µg/mL"},
      {"measurement": "MIC", "setting": "Pseudomonas aeruginosa [4]", "result": 2, "unit": "µg/mL"}
    ]},
    {"smiles": "NC[C@H]1O[C@H](O[C@H]2[C@H](OC[C@H](O)CNCCCNCCNC[C@@H](O)CO[C@@H]3[C@@H](O)[C@H](N)C[C@H](N)[C@H]3O[C@H]3O[C@H](CN)[C@@H](O)[C@H](O)[C@H]3N)[C@@H](O)[C@H](N)C[C@@H]2N)[C@H](N)[C@@H](O)[C@@H]1O", "values": [
      {"measurement": "MIC", "setting": "Staphylococcus aureus [1]", "result": "> 50", "unit": "µg/mL"},
      {"measurement": "MIC", "setting": "Pseudomonas aeruginosa [2]", "result": "> 50", "unit": "µg/mL"},
      {"measurement": "MIC", "setting": "Staphylococcus aureus [3]", "result": "> 50", "unit": "µg/mL"},
      {"measurement": "MIC", "setting": "Enterococcus faecalis", "result": "> 50", "unit": "µg/mL"},
      {"measurement": "MIC", "setting": "Escherichia coli", "result": "> 50", "unit": "µg/mL"},
      {"measurement": "MIC", "setting": "Pseudomonas aeruginosa [4]", "result": "> 50", "unit": "µg/mL"}
    ]},
    {"smiles": "CN(CCCCN(C)C[C@@H](O)CO[C@@H]1[C@@H](O)[C@H](N)C[C@H](N)[C@H]1O[C@H]1O[C@H](CN)[C@@H](O)C[C@H]1N)C[C@H](O)CO[C@@H]1[C@@H](O)[C@H](N)C[C@H](N)[C@H]1O[C@H]1O[C@H](CN)[C@@H](O)[C@H](O)[C@H]1N", "values": [
      {"measurement": "MIC", "setting": "Staphylococcus aureus [1]", "result": 32, "unit": "µg/mL"},
      {"measurement": "MIC", "setting": "Pseudomonas aeruginosa [2]", "result": 16, "unit": "µg/mL"},
      {"measurement": "MIC", "setting": "Staphylococcus aureus [3]", "result": 2, "unit": "µg/mL"},
      {"measurement": "MIC", "setting": "Enterococcus faecalis", "result": "> 50", "unit": "µg/mL"},
      {"measurement": "MIC", "setting": "Escherichia coli", "result": 16, "unit": "µg/mL"},
      {"measurement": "MIC", "setting": "Pseudomonas aeruginosa [4]", "result": 16, "unit": "µg/mL"}
    ]},
    {"smiles": "NC[C@H]1O[C@H](O[C@H]2[C@H](OC[C@H](O)CN[C@H]3CC[C@H](NC[C@@H](O)CO[C@@H]4[C@@H](O)[C@H](N)C[C@H](N)[C@H]4O[C@H]4O[C@H](CN)[C@@H](O)[C@H](O)[C@H]4N)CC3)[C@@H](O)[C@H](N)C[C@@H]2N)[C@H](N)[C@@H](O)[C@@H]1O", "values": [
      {"measurement": "MIC", "setting": "Staphylococcus aureus [1]", "result": 50, "unit": "µg/mL"},
      {"measurement": "MIC", "setting": "Pseudomonas aeruginosa [2]", "result": 1.6, "unit": "µg/mL"},
      {"measurement": "MIC", "setting": "Staphylococcus aureus [3]", "result": 50, "unit": "µg/mL"},
      {"measurement": "MIC", "setting": "Enterococcus faecalis", "result": "> 50", "unit": "µg/mL"},
      {"measurement": "MIC", "setting": "Escherichia coli", "result": 25, "unit": "µg/mL"}
    ]},
    {"smiles": "CN(CCCCCCN(C)C[C@@H](O)CO[C@@H]1[C@@H](O)[C@H](N)C[C@H](N)[C@H]1O[C@H]1O[C@H](CN)[C@@H](O)[C@H](O)[C@H]1N)C[C@@H](O)CO[C@@H]1[C@@H](O)[C@H](N)C[C@H](N)[C@H]1O[C@H]1O[C@H](CN)[C@@H](O)[C@H](O)[C@H]1N", "values": [
      {"measurement": "MIC", "setting": "Staphylococcus aureus [1]", "result": "> 50", "unit": "µg/mL"},
      {"measurement": "MIC", "setting": "Pseudomonas aeruginosa [2]", "result": 12.5, "unit": "µg/mL"},
      {"measurement": "MIC", "setting": "Staphylococcus aureus [3]", "result": 6.3, "unit": "µg/mL"},
      {"measurement": "MIC", "setting": "Enterococcus faecalis", "result": "> 50", "unit": "µg/mL"},
      {"measurement": "MIC", "setting": "Escherichia coli", "result": 25, "unit": "µg/mL"},
      {"measurement": "MIC", "setting": "Pseudomonas aeruginosa [4]", "result": 50, "unit": "µg/mL"}
    ]},
    {"smiles": "NC[C@@H]1C[C@H](O)[C@@H](N)[C@H](O[C@H]2[C@H](O)[C@@H](OC[C@@H](O)CNCCCCNC[C@@H](O)CO[C@@H]3[C@@H](O)[C@H](O[C@H]4O[C@H](CN)[C@@H](O)C[C@H]4N)[C@@H](N)C[C@H]3N)[C@H](N)C[C@@H]2N)O1", "values": [
      {"measurement": "MIC", "setting": "Staphylococcus aureus [1]", "result": 16, "unit": "µg/mL"},
      {"measurement": "MIC", "setting": "Pseudomonas aeruginosa [2]", "result": 2, "unit": "µg/mL"},
      {"measurement": "MIC", "setting": "Staphylococcus aureus [3]", "result": 0.5, "unit": "µg/mL"},
      {"measurement": "MIC", "setting": "Enterococcus faecalis", "result": 32, "unit": "µg/mL"},
      {"measurement": "MIC", "setting": "Escherichia coli", "result": 4, "unit": "µg/mL"},
      {"measurement": "MIC", "setting": "Pseudomonas aeruginosa [4]", "result": 2, "unit": "µg/mL"}
    ]},
    {"smiles": "CN(CCCCN(C)C[C@@H](O)CO[C@@H]1[C@@H](O)[C@H](O[C@H]2O[C@H](CN)[C@@H](O)C[C@H]2N)[C@@H](N)C[C@H]1N)C[C@H](O)CO[C@@H]1[C@@H](O)[C@H](O[C@@H]2O[C@H](CN)C[C@H](O)[C@H]2N)[C@@H](N)C[C@H]1N", "values": [
      {"measurement": "MIC", "setting": "Staphylococcus aureus [1]", "result": 20.9, "unit": "µg/mL"},
      {"measurement": "MIC", "setting": "Pseudomonas aeruginosa [2]", "result": 10.4, "unit": "µg/mL"},
      {"measurement": "MIC", "setting": "Staphylococcus aureus [3]", "result": 0.6, "unit": "µg/mL"},
      {"measurement": "MIC", "setting": "Enterococcus faecalis", "result": 20.9, "unit": "µg/mL"},
      {"measurement": "MIC", "setting": "Escherichia coli", "result": 5.2, "unit": "µg/mL"},
      {"measurement": "MIC", "setting": "Pseudomonas aeruginosa [4]", "result": 2.6, "unit": "µg/mL"}
    ]},
    {"smiles": "NC[C@H]1O[C@H](O[C@H]2[C@H](OC[C@@H](O)CNCCCCNC[C@@H](O)CO[C@@H]3[C@@H](O)[C@H](N)C[C@H](N)[C@H]3O[C@H]3O[C@H](CN)[C@@H](O)C[C@H]3N)[C@@H](O)[C@H](N)C[C@@H]2N)[C@H](N)[C@@H](O)[C@@H]1O", "values": [
      {"measurement": "MIC", "setting": "Staphylococcus aureus [1]", "result": 16, "unit": "µg/mL"},
      {"measurement": "MIC", "setting": "Pseudomonas aeruginosa [2]", "result": 4, "unit": "µg/mL"},
      {"measurement": "MIC", "setting": "Staphylococcus aureus [3]", "result": 2, "unit": "µg/mL"},
      {"measurement": "MIC", "setting": "Enterococcus faecalis", "result": 32, "unit": "µg/mL"},
      {"measurement": "MIC", "setting": "Escherichia coli", "result": 16, "unit": "µg/mL"},
      {"measurement": "MIC", "setting": "Pseudomonas aeruginosa [4]", "result": 4, "unit": "µg/mL"}
    ]},
    {"smiles": "CN(CCOCCOCCN(C)C[C@@H](O)CO[C@@H]1[C@@H](O)[C@H](N)C[C@H](N)[C@H]1O[C@H]1O[C@H](CN)[C@@H](O)[C@H](O)[C@H]1N)C[C@@H](O)CO[C@@H]1[C@@H](O)[C@H](N)C[C@H](N)[C@H]1O[C@H]1O[C@H](CN)[C@@H](O)[C@H](O)[C@H]1N", "values": [
      {"measurement": "MIC", "setting": "Staphylococcus aureus [1]", "result": "> 50", "unit": "µg/mL"},
      {"measurement": "MIC", "setting": "Pseudomonas aeruginosa [2]", "result": "> 50", "unit": "µg/mL"},
      {"measurement": "MIC", "setting": "Staphylococcus aureus [3]", "result": "> 50", "unit": "µg/mL"},
      {"measurement": "MIC", "setting": "Enterococcus faecalis", "result": "> 50", "unit": "µg/mL"},
      {"measurement": "MIC", "setting": "Escherichia coli", "result": "> 50", "unit": "µg/mL"},
      {"measurement": "MIC", "setting": "Pseudomonas aeruginosa [4]", "result": "> 50", "unit": "µg/mL"}
    ]}
  ]
}
